Results on 19 compounds are retold here after ChEMBL document CHEMBL1146030, “Identification of thieno[3,2-b]pyrroles as allosteric inhibitors of hepatitis C virus NS5B polymerase” (Bioorg Med Chem Lett, 2006).

Active and inactive are the calls of the source. The calls are words filed in the database; no cut-off is given here.

The target of series [1] is RNA-directed RNA polymerase (Hepacivirus hominis, UniProt O39930). In words: Inhibition of HCV BK NS5B deltaC55 RNA dependent RNA polymerase. The arrangement: species or system Hepatitis C virus (isolate BK). The essentials: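 Purified NS5B ΔC55 enzyme from HCV genotype BK strain, assayed with heterogeneous template RNA; IC50 determined with a modified literature protocol.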

In series [2] the test system is Hepatitis C virus. In words: Inhibition of HCV RNA replication in Huh7 cells up to 100 uM. Type of series: functional, organism-based. Conditions: Hepacivirus hominis; Huh-7.
The subject of series [3] is Hepatitis C virus. Put plainly: Inhibition of HCV RNA replication in Huh7 cells in presence of 10% fetal calf serum. It is filed as functional, organism-based, Hepacivirus hominis. Particulars: Huh-7.
A short description of series [4]: Partition coefficient, log D at pH 7.4. Particulars: octanol/water.

Sequence of RNA-directed RNA polymerase (O39930 whole entry): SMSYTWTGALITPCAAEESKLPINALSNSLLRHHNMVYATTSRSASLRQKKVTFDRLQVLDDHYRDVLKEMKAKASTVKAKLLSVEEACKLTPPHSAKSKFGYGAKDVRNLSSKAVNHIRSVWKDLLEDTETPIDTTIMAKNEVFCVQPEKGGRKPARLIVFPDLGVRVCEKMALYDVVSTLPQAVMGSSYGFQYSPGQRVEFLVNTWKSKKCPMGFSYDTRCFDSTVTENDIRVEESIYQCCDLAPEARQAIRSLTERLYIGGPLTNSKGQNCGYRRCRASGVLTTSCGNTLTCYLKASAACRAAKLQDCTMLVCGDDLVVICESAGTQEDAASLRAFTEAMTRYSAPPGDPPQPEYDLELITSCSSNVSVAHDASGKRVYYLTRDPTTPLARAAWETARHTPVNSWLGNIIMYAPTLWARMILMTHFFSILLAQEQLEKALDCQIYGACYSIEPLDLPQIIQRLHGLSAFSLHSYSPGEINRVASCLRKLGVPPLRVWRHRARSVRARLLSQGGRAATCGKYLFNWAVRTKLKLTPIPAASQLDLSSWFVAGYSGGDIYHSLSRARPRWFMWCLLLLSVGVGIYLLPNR

As for `O=C(O)c1ccc2nc(-c3ccccc3)c(C3CCCCC3)cc2c1`, half-maximal inhibition in series [1] (IC50) was put at 4.8 µM. Besides, in the series on Hepatitis C virus [2], the result was inactive.
In the case of `O=C(O)c1ccc2c(C3CCCCC3)c(-c3ccccc3)[nH]c2c1`, the EC50 (as a rule, the midpoint of the concentration-response curve) with Hepatitis C virus [3] was 6.7 µM.
`O=C(O)c1ccc2cc(C3CCCCC3)c(-c3ccccc3)nc2c1`: in series [1], the IC50 (usually the concentration that gives 50% inhibition) is above 50 µM. In the series with Hepatitis C virus [2], the result was inactive.
In series [1], `CN(C)C(=O)Cn1c(-c2ccccc2)c(C2CCCCC2)c2cc(C(=O)O)sc21` gave an IC50 of 0.23 µM. Also, in the series with Hepatitis C virus [3], the EC50 came to 9.5 µM.
`O=C(O)c1ccc2c(C3CCCCC3)c(-c3ccccc3)cn2c1` registered an IC50 in series [1] of 0.094 µM. Further, the outcome in the series on Hepatitis C virus [2] was inactive.
On the same counts, the results for `O=C(O)c1cc2c(nc(-c3ccccc3)n2C2CCCCC2)s1` are 13.8 µM and “inactive”.
Turning to `O=C(O)c1ccc2c(c1)nc(-c1ccccc1)n2C1CCCCC1`, half-maximal inhibition in series [1] (IC50) required 6.5 µM. Besides, the EC50 with Hepatitis C virus [3] was above 50 µM.
For the compound `O=C(O)c1ccc2c(C3CCCCC3)c(-c3ccccc3)n(CC(=O)N3CCOCC3)c2c1`, the EC50 with Hepatitis C virus [3] turned out to be 0.8 µM.
Compound `O=C(O)c1cc2nc(-c3ccccc3)n(C3CCCCC3)c2s1` had an IC50 in series [1] of 17.2 µM. For the same compound, the result in the series with Hepatitis C virus [2] was inactive.
Regarding `COc1ccc(-c2nc3cc(C(=O)O)ccc3n2C2CCCCC2)cc1`, the IC50 in series [1] came out at 11.2 µM. In addition, the EC50 in the series with Hepatitis C virus [3] is above 50 µM.
On the same counts, the results for `CN(C)C(=O)Cn1c(-c2ccccc2)c(C2CCCCC2)c2sc(C(=O)O)cc21` are 0.058 µM and 2.9 µM.
In the case of `CN(C)C(=O)Cn1c(-c2ccccc2)c(C2CCCCC2)c2ncc(C(=O)O)cc21`, in series [1], the IC50 amounted to 2.2 µM. For the same compound, in the series with Hepatitis C virus [3], the EC50 is above 50 µM. The logD (commonly lipophilicity at a set pH, counting ionised and neutral species) in series [4] was determined as 0.8.
In series [1], `O=C(O)c1cc2c(C3CCCCC3)c(-c3ccccc3)[nH]c2s1` yielded an IC50 of 0.12 µM. The EC50 in the series on Hepatitis C virus [3] is 19.5 µM.
`O=C(O)c1cc2[nH]c(-c3ccccc3)c(C3CCCCC3)c2s1` came in with an IC50 in series [1] of 0.066 µM. In the series with Hepatitis C virus [3], the EC50 worked out at 11.2 µM. The logD in series [4] is 3.4.
On the same counts, the results for `O=C(O)c1ccc2c(C3CCCCC3)c(-c3ccccc3)[nH]c2n1` are 0.15 µM, 16.8 µM and 3.3.
`COc1ccc(-c2nc(/C=C/C(=O)O)cn2C2CCCCC2)cc1`: in series [1], the IC50 came to 77.3 µM. Besides, in the series with Hepatitis C virus [2], the outcome was inactive.
On the same counts, the results for `O=C(O)c1cc2nc(-c3ccccc3)n(C3CCCCC3)c2[nH]1` are above 50 µM and “inactive”.
`O=C(O)c1c[nH]c2c(C3CCCCC3)c(-c3ccccc3)nc-2c1` gave an IC50 in series [1] of 1.9 µM. Moreover, the EC50 with Hepatitis C virus [3] came out at 48.2 µM. This compound had a logD in series [4] of 2.5.
On the same counts, the results for `CN(C)C(=O)Cn1c(-c2ccccc2)c(C2CCCCC2)c2ccc(C(=O)O)nc21` are 0.32 µM, 9.8 µM and 1.1.
